Assay results taken from ChEMBL document CHEMBL3259644, “Dibenzo[1,4,5]thiadiazepine: a hardly-known heterocyclic system with neuroprotective properties of potential usefulness in the treatment of neurodegenerative diseases” (Eur J Med Chem, 2014).

Experiments:
[1] = test system: SH-SY5Y; assay: Neuroprotective activity in human SH-SY5Y cells assessed as protection against rotenone-oligomycin-induced toxicity at 3 uM co-incubated with rotenone-oligomycin measured after 24 hrs by lactate dehydrogenase release assay; assay type: functional
Method in brief: (§1)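 Co-incubation: cells (10^5/well, serum-free DMEM) given compound together with rotenone 30 µM plus oligomycin A 10 µM for 24 h. Cell death by LDH release. Protection: basal LDH subtracted from toxin-induced release, normalized to 100%, then subtracted from 100. Mean of 4 independent experiments in triplicate.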

[2] = test system: SH-SY5Y; assay: Neuroprotective activity in human SH-SY5Y cells assessed as protection against rotenone-oligomycin-induced toxicity at 1 uM preincubated for 24 hrs before rotenone-oligomycin addition measured after 24 hrs by lactate dehydrogenase release assay; assay type: functional
Method in brief: (§2)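 Pre-incubation: compound given to cells (10^5/well, serum-free DMEM) for 24 h. Medium then replaced with fresh medium holding compound plus rotenone 30 µM and oligomycin A 10 µM for another 24 h. LDH release read. Protection = 100 minus normalized toxin-induced LDH release above basal. Mean of 4 independent experiments in triplicate.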

[3] = Cytotoxicity against human SH-SY5Y cells assessed as cell viability at 3 uM after 24 hrs by lactate dehydrogenase release assay; assay type: cell-based; conditions: read-out: Activity
Method in brief: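 Cells plated at 10^5 per well at least 48 h beforehand, in serum-free DMEM, before confluence. Exposed to compound at 3 µM for 24 h. LDH released to medium measured by colorimetric kit (492/620 nm), expressed as extracellular versus total LDH.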

[4] = test system: SH-SY5Y; assay: Neuroprotective activity in human SH-SY5Y cells assessed as protection against rotenone-oligomycin-induced toxicity at 3 uM preincubated for 24 hrs before rotenone-oligomycin addition measured after 24 hrs by lactate dehydrogenase release assay; assay type: functional; method in brief: as §2
[5] = target: Cholinesterase (Equus caballus, UniProt P81908); assay: Inhibition of horse serum BuChE using butyrylthiocholine as substrate by UV spectroscopic analysis
[6] = test system: SH-SY5Y; assay: Neuroprotective activity in human SH-SY5Y cells assessed as protection against rotenone-oligomycin-induced toxicity at 1 uM co-incubated with rotenone-oligomycin measured after 24 hrs by lactate dehydrogenase release assay; assay type: functional; method in brief: as §1
[7] = test system: SH-SY5Y; assay: Neuroprotective activity in human SH-SY5Y cells assessed as protection against rotenone-oligomycin-induced toxicity at 0.3 uM preincubated for 24 hrs before rotenone-oligomycin addition measured after 24 hrs by lactate dehydrogenase release assay; assay type: functional; method in brief: as §2
[8] = Permeability of the compound by PAMPA; assay type: physicochemical; conditions: read-out: permeability
Method in brief: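 PAMPA-BBB: filter impregnated with porcine brain lipid in dodecane (20 mg/mL). Compound at 100 µg/mL in PBS pH 7.4:ethanol 70:30 in donor. Acceptor held PBS:ethanol 70:30. Incubated 240 min at 25 °C. Acceptor concentration read by UV-Vis at five wavelengths, in four wells, at least three runs. Mean ± SD. 10 reference drugs validated each run.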

[9] = test system: SH-SY5Y; assay: Neuroprotective activity in human SH-SY5Y cells assessed as protection against rotenone-oligomycin-induced toxicity at 0.3 uM co-incubated with rotenone-oligomycin measured after 24 hrs by lactate dehydrogenase release assay; assay type: functional; method in brief: as §1
[10] = test system: SH-SY5Y; assay: Antioxidant activity in human SH-SY5Y cells assessed as rotenone-oligomycin-induced sequestering of mitochondrial free radicals at 0.3 uM after 120 mins using DCFH-DA by fluorescence microplate reader analysis; assay type: functional
Method in brief: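 Intracellular ROS probe: cells grown to confluence, loaded with 10 µM DCFH-DA for 45 min, basal fluorescence read. Rotenone 30 µM, oligomycin A 10 µM and compound 0.3 µM then added together at t = 0. Fluorescence change read after 120 min (ex 485/em 520 nm). Trolox 0.3 µM served as positive control. Mean of 3 independent experiments.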

[11] = test system: SH-SY5Y; assay: Inhibition of calcium channel in human SH-SY5Y cells assessed as blockade of K+-evoked cytosolic calcium increase at 3 uM after 15 mins using Fluo-4/AM by fluorescence microplate reader analysis; assay type: cell-based
Method in brief: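 Confluent cells loaded with Fluo-4/AM 4 µM for 1 h at 37 °C, washed twice in Krebs-Hepes, then 15 min at room temperature. Compound (3 µM) applied 10 min before K+ raised to 70 mM final. Triton X-100 (5%) and MnCl2 (1 mM) gave maximal and basal fluorescence. Nifedipine 3 µM as positive control. Mean of 3 experiments.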

Cholinesterase, sequence (P81908 whole entry): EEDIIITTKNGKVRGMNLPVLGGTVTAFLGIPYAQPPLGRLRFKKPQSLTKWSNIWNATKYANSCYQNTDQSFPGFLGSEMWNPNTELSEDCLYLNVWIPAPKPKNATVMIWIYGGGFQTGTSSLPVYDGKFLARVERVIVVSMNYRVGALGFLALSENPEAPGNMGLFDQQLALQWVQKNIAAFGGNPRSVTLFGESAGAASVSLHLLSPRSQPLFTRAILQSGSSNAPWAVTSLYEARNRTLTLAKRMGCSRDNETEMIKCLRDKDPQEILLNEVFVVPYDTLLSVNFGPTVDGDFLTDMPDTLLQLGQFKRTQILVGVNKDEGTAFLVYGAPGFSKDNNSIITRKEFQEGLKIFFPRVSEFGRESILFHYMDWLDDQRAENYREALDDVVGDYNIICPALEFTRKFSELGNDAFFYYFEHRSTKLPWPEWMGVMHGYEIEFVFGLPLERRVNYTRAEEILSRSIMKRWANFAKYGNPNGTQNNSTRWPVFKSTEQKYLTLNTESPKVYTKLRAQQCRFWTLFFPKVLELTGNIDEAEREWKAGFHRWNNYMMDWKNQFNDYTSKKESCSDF

Row | Compound | Activity [1] [%] | Activity [2] [%] | viability at 24 h, 3 µM [3] [%] | Activity [4] [%] | IC50 [5] [µM] | Activity [6] [%] | Activity [7] [%] | Papp [8] [×10⁻⁶ cm/s] | Activity [9] [%] | Activity [10] [%] | inhibition [11] [%]
1 | CC(=O)n1c2ccccc2sc2cc(Cl)ccc2n1C(C)=O | 63.2 | 76.6 | 100 | 81.5 | > 100 | 59.2 | 64.8 | 10.1 | 49 | 24.3 | 21.5
2 | CC(=O)n1c2ccccc2sc2cc(C(F)(F)F)ccc2n1C(C)=O | 35.8 | 91.1 | 100 | 92.2 | > 100 | 35 | 76.4 | 4 | 20.7 |  | 
3 | Cc1c(C)c2c(c(C)c1O)CCC(C)(C(=O)O)O2 (stereo unspecified) [TROLOX] | 55.7 |  |  | 56.1 |  |  |  |  |  | 22.3 | 
4 | CN1CCN(CC(=O)n2c3ccccc3sc3ccc(Cl)cc3n2C(=O)CN2CCN(C)CC2)CC1 | 35.7 | 96.4 | 100 | 97.5 | > 100 | 42.6 | 86 | 5.9 | 50.6 | 24.3 | 9.3
5 | Clc1ccc2c(c1)Sc1ccccc1N=N2 | 38.8 | 90.2 | 100 | 84.4 | > 100 | 31.4 | 90.3 | 12.3 | 40.5 |  | 
6 | CC(=O)n1[nH]c2ccc([N+](=O)[O-])cc2sc2ccccc21 | 21.9 | 75.8 | 100 | 72.7 | > 100 | 27.8 | 83.8 | 3.9 | 26.2 |  | 
7 | O=C(CN1CCCCC1)n1c2ccccc2sc2cccc(Cl)c2n1C(=O)CN1CCCCC1 | 35.6 | 83.9 | 100 | 83.4 | 0.9 | 38.2 | 90.5 | 7.3 | 43.3 |  | 
8 | CN(C)CCC(=O)n1c2ccccc2sc2ccc(Cl)cc2n1C(=O)CCN(C)C | 15.9 | 92.1 | 100 | 96.1 | 0.7 | 20.4 | 75.9 | 14.2 | 8.1 |  | 
9 | CC(=O)n1c2ccccc2sc2ccc(Cl)cc2n1C(C)=O | 38.3 | 88.9 | 100 | 91.1 | > 100 | 38.3 | 79.8 | 12.3 | 9.3 |  | 
10 | COC(=O)C1=C(C)NC(C)=C(C(=O)OC)C1c1ccccc1[N+](=O)[O-] |  |  |  |  |  |  |  |  |  |  | 47.9
11 | COc1ccc2c(c1)sc1ccccc1n(C(C)=O)n2C(C)=O | 53.8 | 97 | 100 | 95.7 | > 100 | 50.1 | 89.7 | 12.6 | 49.9 | 21.6 | 13.1
12 | O=C(CCN1CCCCC1)n1c2ccccc2sc2ccc(Cl)cc2n1C(=O)CCN1CCCCC1 | 63 | 90.4 | 100 | 96.4 | > 100 | 55.4 | 84.6 | 5.3 | 53 | 18.8 | 16.2
13 | O=C(CCN1CCCC1)n1c2ccccc2sc2ccc(Cl)cc2n1C(=O)CCN1CCCC1 | 32.7 | 94.6 | 100 | 92.4 | > 100 | 45.9 | 99.3 | 3.7 | 40.7 |  | 
